{
  "source": "ChEMBL document CHEMBL1275600",
  "about": "“Prophylactic activity of intramuscular peramivir in mice infected with a recombinant influenza A/WSN/33 (H1N1) virus containing the H274Y neuraminidase mutation” (Antimicrob Agents Chemother, 2010)",
  "key": {"Influenza A virus [1]": {"tested_on": "Influenza A virus", "experiment": "Antiviral activity against recombinant Influenza A/WSN/33 (H1N1) virus infected in BALB/c mouse assessed as survival of mouse at 45 mg/kg, im administered as single dose", "type": "functional, organism-based", "design": "dose 45 mg/kg", "conditions": "A/WSN/1933(H1N1)", "in_short": "(§1)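 Male BALB/c mice, 6–8 weeks old and 20–25 g, were randomized by weight, 4 per cage, in groups of 12. Drug at 50 mg/ml in saline buffered to pH 3.0 was given by IM hip injection, first dose 1 h before challenge. Mice were infected intranasally under isoflurane with 8 × 10^3 PFU of cell-grown recombinant virus in 30 μl PBS. Mortality was recorded daily for 14 days.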"}, "[2]": {"experiment": "Cmax in mouse at 30 mg/kg, im administered as single dose and measured after 24 hrs", "type": "ADME, organism-based", "design": "dose 30 mg/kg, route intramuscular", "conditions": "in vivo"}, "[3]": {"molecular_target": "Neuraminidase (Influenza A virus (strain A/Wilson-Smith/1933 H1N1) (Influenza A virus(strain A/WS/1933 H1N1))) (UniProt P03470)", "sequence (P03470 whole entry)": "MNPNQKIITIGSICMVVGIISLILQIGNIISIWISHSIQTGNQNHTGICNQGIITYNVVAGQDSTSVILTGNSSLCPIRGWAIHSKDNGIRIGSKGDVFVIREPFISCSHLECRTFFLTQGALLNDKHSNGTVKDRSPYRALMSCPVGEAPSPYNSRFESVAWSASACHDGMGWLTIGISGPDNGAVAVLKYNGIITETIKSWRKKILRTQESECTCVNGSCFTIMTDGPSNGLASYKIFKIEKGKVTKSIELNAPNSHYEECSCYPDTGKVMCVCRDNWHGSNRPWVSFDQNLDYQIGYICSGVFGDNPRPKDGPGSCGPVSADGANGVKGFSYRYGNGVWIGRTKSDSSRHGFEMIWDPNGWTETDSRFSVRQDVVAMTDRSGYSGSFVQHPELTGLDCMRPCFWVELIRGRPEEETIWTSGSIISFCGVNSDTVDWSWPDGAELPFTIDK", "conditions": "Influenza A virus (A/WSN/1933(H1N1)); 2 to 20 mg/kg"}, "[4]": {"molecular_target": "Neuraminidase (Influenza A virus (strain A/Wilson-Smith/1933 H1N1) (Influenza A virus(strain A/WS/1933 H1N1))) (UniProt P03470)", "conditions": "Influenza A virus (A/WSN/1933(H1N1)); 10 mg/kg"}, "[5]": {"experiment": "Cmax in mouse at 30 mg/kg, im administered as single dose and measured after 30 mins", "type": "ADME, organism-based", "design": "dose 30 mg/kg, route intramuscular", "conditions": "in vivo"}, "Mus musculus [6]": {"tested_on": "Mus musculus", "experiment": "Toxicity against BALB/c mouse assessed as weight loss in mouse at 45 mg/kg, im once daily for 5 days measured after 14 days", "type": "organism-based", "design": "dose 45 mg/kg, route intramuscular", "conditions": "in vivo, 336 h", "in_short": "(§2)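 Uninfected male BALB/c mice, 6 per group, received IM drug at 45 mg/kg once daily for 5 days, dissolved at 50 mg/ml in pH 3.0 buffered saline, or PBS. Body weight and mortality were monitored daily for 14 days.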"}, "Influenza A virus [7]": {"tested_on": "Influenza A virus", "experiment": "Antiviral activity against Influenza A/WSN/33 (H1N1) virus infected in mouse assessed as survival rate at 10 mg/kg, im administered 4 days before viral challenge", "type": "functional", "conditions": "A/WSN/1933(H1N1), route intramuscular"}, "Mus musculus [8]": {"tested_on": "Mus musculus", "experiment": "Toxicity against recombinant Influenza A/WSN/33 (H1N1) virus infected BALB/c mouse assessed as weight loss at 45 mg/kg, im administered as single dose and measured after 14 days", "type": "organism-based", "design": "dose 45 mg/kg, route intramuscular", "conditions": "in vivo, 336 h", "in_short": "(§3)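 Male BALB/c mice, groups of 12, received IM drug at 50 mg/ml in pH 3.0 buffered saline, starting 1 h before intranasal infection with 8 × 10^3 PFU of recombinant virus. Body weight was monitored daily for 14 days. Mean weight loss was compared across regimens by one-way ANOVA, with uninfected PBS-treated mice as reference.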"}, "Mus musculus [9]": {"tested_on": "Mus musculus", "experiment": "Toxicity against recombinant Influenza A/WSN/33 (H1N1) virus infected BALB/c mouse assessed as weight loss at 90 mg/kg, im administered as single dose and measured after 14 days", "type": "organism-based", "design": "dose 90 mg/kg, route intramuscular", "conditions": "in vivo, 336 h", "in_short": "as §3"}, "Influenza A virus [10]": {"tested_on": "Influenza A virus", "experiment": "Antiviral activity against recombinant Influenza A/WSN/33 (H1N1) virus infected in BALB/c mouse assessed as survival of mouse at 45 mg/kg, im once daily for 5 days", "type": "functional, organism-based", "design": "dose 45 mg/kg", "conditions": "A/WSN/1933(H1N1)", "in_short": "as §1"}, "Influenza A virus [11]": {"tested_on": "Influenza A virus", "experiment": "Antiviral activity against Influenza A/WSN/33 (H1N1) virus infected in mouse assessed as survival rate at 10 mg/kg, po administered 4 days before viral challenge", "type": "functional", "conditions": "A/WSN/1933(H1N1)"}, "Influenza A virus [12]": {"tested_on": "Influenza A virus", "experiment": "Antiviral activity against recombinant Influenza A/WSN/33 (H1N1) virus infected in BALB/c mouse assessed as survival of mouse at 90 mg/kg, im administered as single dose", "type": "functional, organism-based", "design": "dose 90 mg/kg", "conditions": "A/WSN/1933(H1N1)", "in_short": "as §1"}, "Mus musculus [13]": {"tested_on": "Mus musculus", "experiment": "Toxicity against recombinant Influenza A/WSN/33 (H1N1) virus infected BALB/c mouse assessed as weight loss at 45 mg/kg, im once daily for 5 days measured after 14 days", "type": "organism-based", "design": "dose 45 mg/kg, route intramuscular", "conditions": "in vivo, 336 h", "in_short": "as §3"}, "Mus musculus [14]": {"tested_on": "Mus musculus", "experiment": "Toxicity against BALB/c mouse assessed as mortality at 45 mg/kg, im once daily for 5 days measured after 14 days", "type": "organism-based", "design": "dose 45 mg/kg, route intramuscular", "conditions": "in vivo, 336 h", "in_short": "as §2"}},
  "note": "Active and inactive are the calls of the source. The rule behind the calls is not given here.",
  "data": [
    {"smiles": "CCC(CC)[C@H](NC(C)=O)[C@@H]1[C@H](O)[C@@H](C(=O)O)C[C@H]1NC(=N)N", "note": "[PERAMIVIR ANHYDROUS]", "values": [
      {"measurement": "Activity", "setting": "Influenza A virus [1]", "result": "Active"},
      {"measurement": "Cmax", "setting": "[2]", "result": 29.3, "unit": "ng/mL"},
      {"measurement": "T1/2", "setting": "[3]", "result": 1.25, "unit": "h"},
      {"measurement": "T1/2", "setting": "[4]", "result": "> 24", "unit": "h"},
      {"measurement": "Cmax", "setting": "[5]", "result": 17700, "unit": "ng/mL"},
      {"measurement": "Activity", "setting": "Mus musculus [6]", "result": "Non-toxic"},
      {"measurement": "survival at 10 mg/kg", "setting": "Influenza A virus [7]", "result": 100, "unit": "%"},
      {"measurement": "Activity", "setting": "Mus musculus [8]", "result": "Non-toxic"},
      {"measurement": "Activity", "setting": "Mus musculus [9]", "result": "Non-toxic"},
      {"measurement": "Activity", "setting": "Influenza A virus [10]", "result": "Active"},
      {"measurement": "survival at 10 mg/kg", "setting": "Influenza A virus [11]", "result": 50, "unit": "%"},
      {"measurement": "Activity", "setting": "Influenza A virus [12]", "result": "Active"},
      {"measurement": "Activity", "setting": "Mus musculus [13]", "result": "Non-toxic"},
      {"measurement": "Activity", "setting": "Mus musculus [14]", "result": "Non-toxic"}
    ]}
  ]
}
